# D1 allo mod – D1 dopamine receptor (human) allosteric modulation; P21728; HEK293 D1, CRE-luciferase, dopamine EC30 potentiation; actives deviate in either direction; B-score at 10 µM; hit rate 5.9% among 58,000; AID 641;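 active = luminescence count or its row- and column-corrected plate score outside the 99.7% band of the plate's sample wells, on either side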
# Target sequence (P21728 whole entry, looked up): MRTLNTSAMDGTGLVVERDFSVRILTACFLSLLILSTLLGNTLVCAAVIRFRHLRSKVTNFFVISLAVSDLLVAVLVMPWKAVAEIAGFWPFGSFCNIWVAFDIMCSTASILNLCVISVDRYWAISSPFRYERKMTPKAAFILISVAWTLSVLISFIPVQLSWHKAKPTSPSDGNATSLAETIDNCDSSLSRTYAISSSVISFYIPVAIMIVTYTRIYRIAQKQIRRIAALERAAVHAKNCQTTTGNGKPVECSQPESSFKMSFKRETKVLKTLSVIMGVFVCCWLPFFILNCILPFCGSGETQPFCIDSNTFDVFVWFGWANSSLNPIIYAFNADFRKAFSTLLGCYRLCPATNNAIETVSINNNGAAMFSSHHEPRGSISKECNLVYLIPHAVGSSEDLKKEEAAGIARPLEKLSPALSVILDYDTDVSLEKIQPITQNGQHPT
# hDAT+cocaine – modulates human dopamine transporter uptake under cocaine. Q01959. B-score at 10 µM. LLC-PK1 hDAT cells, [14C]-dopamine uptake with cocaine IC80; actives deviate in either direction. hit rate 1.3% among 110,000. AID 449768;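 active = Z score or B-score, a plate-position-corrected score, falls beyond the plate's 99.7% confidence bounds, in either direction; inactive = both scores lie inside the 99.7% bounds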
# Ecoli WT expand – E. coli BW25113 growth inhibition, expanded screen; hit rate 0.15% among 98,000; OD600 absorbance; growth inhibition, % at 100 µM;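 active = growth inhibition above about 50% at one test dose, limit read from the data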;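 note: growth measured after 20 h incubation at 37 °C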
# PostGolgi yeast – growth inhibition of a yeast mutant, post-Golgi transport screen. post-Golgi transport phenotypic cell assay. inhibition, % at 10 µM. hit rate 0.9% among 98,000. AID 739;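 note: yeast cells grown in 1536-well plates; yeast grown about 18 h at 30C before absorbance read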
# PostGolgi ctrl – yeast control strain growth, post-Golgi counter-screen; hit rate 5% among 98,000; efflux-deficient yeast background strain, growth absorbance A615, 16 h; inhibition, % at 10 µM
# Ecoli tolC – growth inhibitors of E. coli BW25113 tolC mutant. growth inhibition, % at 10 µM (by protocol). hit rate 2.2% among 65,000. OD615;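 active = growth inhibition at or above a cutoff equal to the mean over every tested compound plus 3 SD, cut at about 60% in these data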;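 note: growth measured after 20 h incubation at 37 °C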
#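 test system = E. coli BW25113 ΔtolC::kan bacteria | medium = LB with kanamycin 50 µg/mL | signal = OD at 615 nm | schedule = 37 °C, 20 h exposure | evaluation = % inhibition of E. coli growth | compound dosing = one dose of 10 µM final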
# Numbers stand for hits; - = inactive; . = no result shown. Hits are enriched below; roughly 9.3% of the tested compounds scored in any of these assays. Cut-off read from the data, not from the text of the source, unless noted: active = inhibition above about 30%; inactive = the rest.
SMILES,D1 allo mod,hDAT+cocaine,Ecoli WT expand,PostGolgi yeast,PostGolgi ctrl,Ecoli tolC
CCC(=O)c1cc(F)c(N2CCN(S(=O)(=O)c3ccc(C)cc3)CC2)cc1C,-,-,-,-,35.0,-
CC(=O)c1ccc(N2CCN(C(=O)c3cc4c(=O)n(C)c5ccccc5c4n3C)CC2)cc1,-,.,.,.,.,-
Cc1ccc(Cl)cc1N1CCN(Cc2nc3ccsc3c(=O)[nH]2)CC1,.,-,-,-,-,.
CN(c1ccccc1)S(=O)(=O)c1ccc(NC(=S)NC(=O)c2ccccc2)cc1,.,-,-,-,-,.
CC(C)(C)C1CCC2(CC1)CC(=O)c1ccccc1O2 (configuration not stated),.,-,.,.,.,.
C/C(=N/NC(=O)c1cccs1)c1ccc(NC(=O)COc2ccc(Cl)cc2)cc1,.,-,-,-,-,.
COc1ccccc1N(CC(=O)NCc1ccccc1)C(=O)CCC(=O)Nc1cc(C)ccn1,.,2.5,.,.,.,.
Cc1cc(C(=O)NCc2ccco2)no1,.,-,-,30.3,-,.
COc1ccccc1Nc1nc(N)nc(CSc2ncccn2)n1,-,-,-,-,32,-
Cc1ccc[n+](C(C)C(=O)Nc2ccc(C)c([N+](=O)[O-])c2)c1 (configuration not stated),.,-,-,-,-,.
COc1ccc(OC)c(-c2cc(C(=O)N3CCN(c4ccccc4)CC3)no2)c1,-,-,-,-,33,-
CC1=C(N2CCOCC2)CCC1=O,.,-,.,.,.,.
O=C(c1c[nH]c2ccc(F)cc2c1=O)N1CCCCCC1,.,-,.,.,.,.
O=C(O)CCNc1ccc2c(c1)OCCO2,-,-,-,-,-,-
CCOC(=O)N1CCC2(CC1)C(C#N)=C(N)Oc1c2c(C)nn1-c1cccc(Cl)c1,-,-,-,-,31,-
Cc1ccc(-c2nc(-c3ccccn3)no2)cc1Cl,-4.4,-,-,-,-,-
COc1ccccc1C(c1nnnn1C(C)(C)C)N1CCN(Cc2ccncc2)CC1 (configuration not stated),-,-,-,-,-,-
CCN(CC)C(=O)Nc1cnc2ccccc2c1,-,-,-,-,33,-
O/N=C/c1cc(Cl)ccc1OCc1cccc2ccccc12,.,-,-,-,61,.
CC[C@H](C)/C=C/C1=CC2=C(Cl)C(=O)[C@@]3(C)OC(=O)C(C(=O)[C@H](C)[C@@H](C)O)=C3C2=CO1,.,-,.,.,.,.
C[C@H](O)CC1=C[C@H](O)[C@@H](C)OC1=O,.,-,.,.,.,.
O=c1nc2n(c3ccccc13)Cc1ccccc1-2,-,.,.,.,.,-
CCNc1nc(NCC)n2c(SCc3ccc(F)cc3)nnc2n1,.,-,-,-,-,-
CCOc1ccc(NC(=O)CN2CCN(CC(=O)c3ccc(OCC)cc3)CC2)cc1,-,2,-,-,-,-
CC(=O)Nc1cccc(NC(=O)c2cc3ccccc3o2)c1,.,-,-,-,-,-
SMILES,D1 allo mod,hDAT+cocaine,Ecoli WT expand,PostGolgi yeast,PostGolgi ctrl,Ecoli tolC
Cc1cccc(NC(=O)CSc2nnnn2C)n1,.,-,-,-,-,.
COc1ccc(-c2nc(-c3ccccc3)c(-c3cc([N+](=O)[O-])ccc3C)[nH]2)cc1O,.,-,-,-,31.4,.
COC(=O)c1nn(-c2ccccc2)c(Sc2ccc(Cl)cc2)c1/C=N/O,.,-,-,-,-,.
Cc1ccc(C(=O)NC(=S)Nc2ccccc2C(F)(F)F)cc1,.,-,-,-,-,.
COc1cccc(/C=N/n2c(N)c(S(=O)(=O)c3cccs3)c3nc4ccccc4nc32)c1,.,-,-,-,-,.
O=C(CCCc1c[nH]c2ccccc12)N1CCN(S(=O)(=O)c2cccs2)CC1,-,-,-,-,-,-
COCCN(CC(=O)Nc1ccccc1)S(=O)(=O)c1ccc(S(=O)(=O)N2CCCC2)cc1,-,-,-,-,-,-
Cc1nc2cc(NC(=O)COc3ccc(C#N)cc3)ccc2n1-c1ccccc1,-,-7.9,-,-,-,-
C=CCc1c(OC)ccc2ccc(=O)oc12,.,-,-,-,-,.
O=C1c2cccc3c([N+](=O)[O-])ccc(c23)C(=O)N1c1ccccn1,.,-,-,-,-,.
CCOc1ccc(-c2nc(N)ncc2-c2ccccc2)c(O)c1,-,-,-,-,50,-
CCCn1nc(NC(=O)c2cccs2)c2cc3cc(OC)ccc3nc21,-,-,-,-,-,-
CCC(=O)N1c2ccccc2-c2nnc(SC)nc2OC1c1ccc(OC)c(OC)c1 (configuration not stated),-,-,-,-,-,-
O=C(OCC(=O)N1CCN(C(=O)c2ccco2)CC1)c1cn(-c2ccccc2)nc1-c1ccccc1,-,4.38,-,47.7,100.7,-
CCOC(=O)c1c(NC(=O)COC(=O)Cn2c(C(F)(F)F)nc3ccccc32)sc(C)c1C,.,-,-,-,-,.
Oc1cccc(-c2nc3ccc4ccccc4c3c3c2CCC3)c1,.,-,-,55,44,.
CCOc1ccc(NC(=O)N2CCC(c3ccc(C)cc3)C2)cc1 (configuration not stated),.,-,-,-,36,.
CCN(c1ccccc1)S(=O)(=O)c1ccc(C(=O)Nc2nnc(COC)o2)cc1,-,-,-,-,-,95
Cc1cccc2cc(CN(Cc3nnnn3C3CCCCC3)C3CCCC3)c3nnnn3c12,.,-,-,97,86,.
OCCNCc1cc(Br)ccc1OCc1ccc(Cl)cc1,.,.,-,-,-,.
CN(C)C(=O)NC(O)C(Cl)Cl (configuration not stated),.,-,-,-,-,.
Cc1cccc(-c2c3c(=O)n(C)c(=O)n(C)c3cn2C2CCCCC2)c1,.,-,-,76,-,.
CCOc1ccc(C2C=C(c3ccc(C)cc3)Nc3ncnn32)cc1 (configuration not stated),-,-,-,-,37.8,-
C#CCSc1nnc(-c2ccc(OC)cc2)o1,.,-,-,-,-,.
Nc1nc(NCc2ccccc2)nc(Nc2cccc(F)c2)c1[N+](=O)[O-],.,-,-,-,-,.
SMILES,D1 allo mod,hDAT+cocaine,Ecoli WT expand,PostGolgi yeast,PostGolgi ctrl,Ecoli tolC
CCOC(=O)c1sc2nc(-c3ccco3)c3c(c2c1N)CC(C)(C)OC3,4.04,-,.,.,.,-
Cc1cc(=O)n2nc(-c3ccccc3)sc2c1C#N,-,2.5,-,-,-,-
Cc1cc(C)nc(SCC(=O)c2ccc3c(c2)OCCO3)n1,.,-,-,-,-,.
CCC(C)c1ccc(NC(=O)COC(=O)C2=COCCO2)cc1 (configuration not stated),.,-,-,-,-,.
COc1ccccc1Nc1nc(N)nc(CN2CCN(c3ccccc3F)CC2)n1,-,2.8,-,-,-,-
Cc1cc(Nc2nc3c(c(=O)n(C)c(=O)n3C)n2C)n(-c2ccccc2)n1,-,.,.,.,.,-
Nc1cc(OC(=O)c2cccs2)nn1S(=O)(=O)c1ccccc1,-5.32,-,-,-,-,-
CC1=C(C#N)C(c2cn(-c3ccccc3)nc2-c2cccs2)C(C#N)=C(C)N1,.,-,-,-,-,-
